# Screening results (PubChem BioAssay)
# E-sel inducer = E-selectin induction in HUVECs, primary screen, imaging, HUVEC, immunofluorescence imaging, single point. normalized: neutral wells 0, TNF-alpha wells 100. P16581. actives 0.37% (n = 260,000). AID 686992, 2013. activation, % at 7.58 µM;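 active = mean E-selectin-positive cell signal at least 10% of the positive control, reached in at least 60% of replicates, without over 20% cell loss; inconclusive = no rule given, readout overlaps actives, possibly toxicity-flagged; inactive = the rest, including those meeting only one limit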
#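 Material: HUVEC primary endothelial cells; Amount: 3,000 cells per well; Dosing: single concentration; Medium: EGM-2 growth medium on 0.1% gelatin-coated wells; Read-out basis: percent E-selectin-positive cells; Signal: immunofluorescence imaging; Control set: TNF-alpha, DMSO.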
# AF4-AF9 inh = inhibitors of AF4 peptide binding to AF9, primary screen, biochemical, AlphaScreen, biotin-AF4 peptide, FLAG-AF9, single point; actives 0.47% (n = 350,000); inhibition, % at 10 µM; Protein AF-9 (Homo sapiens), P42568;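 active = every replicate reaching a set inhibition limit, whatever the replicate mean, cut at about 25% in these data; inconclusive = mean inhibition reaches that limit but some replicates miss it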;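 note: 0% = plate neutral control median and 100% = total signal loss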
# rRNA inh HTS = reduced GFP signal of wild-type E. coli, primary screen, bacterial rRNA inhibitor project, GFP/RFP fluorescence, OD600, single point; E. coli WT GFP vs humanized-ribosome RFP mutants, 24 h; stronger effect = lower value; DMSO median 0, no signal -100; GFP signal change (wild-type ribosome), % (no concentration beside the values); actives 1.6% (n = 350,000);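 active = significant combined selectivity score with lowered wild-type GFP, culture density cut under 30%, mutant RFP and density less affected; inactive = any of these conditions unmet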
# RAD54 inh = inhibitors of human RAD54 branch migration, primary screen, biochemical, fluorescence, single point. DNA repair and recombination protein RAD54-like (Homo sapiens), Q92698. RAD54 Holliday junction branch migration, FAM/BHQ fluorescence. inhibition, % at 10.4 µM. actives 0.14% (n = 360,000);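 active = mean normalized replicate activity at least 40 and at least half of replicates scoring 40 or more; inconclusive = only one of the two criteria met; inactive = mean below 40 and under half of replicates reaching 40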;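 note: 0% = median of neutral control wells and 100% = median of positive control wells; inhibitors cause a drop in the FAM fluorescence signal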
# RAD52 inh = RAD52 DNA annealing inhibitors, primary screen, biochemical, FRET, single point, set 2. inhibition, % at 18.7 µM. recombinant RAD52 DNA annealing, FRET fluorescence. actives 0.46% (n = 360,000). AID 651710, 2012;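 active = every replicate showing at least 50% inhibition; inconclusive = mean inhibition at least 50% but not in every replicate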
# Target sequence (P43351 whole entry, looked up): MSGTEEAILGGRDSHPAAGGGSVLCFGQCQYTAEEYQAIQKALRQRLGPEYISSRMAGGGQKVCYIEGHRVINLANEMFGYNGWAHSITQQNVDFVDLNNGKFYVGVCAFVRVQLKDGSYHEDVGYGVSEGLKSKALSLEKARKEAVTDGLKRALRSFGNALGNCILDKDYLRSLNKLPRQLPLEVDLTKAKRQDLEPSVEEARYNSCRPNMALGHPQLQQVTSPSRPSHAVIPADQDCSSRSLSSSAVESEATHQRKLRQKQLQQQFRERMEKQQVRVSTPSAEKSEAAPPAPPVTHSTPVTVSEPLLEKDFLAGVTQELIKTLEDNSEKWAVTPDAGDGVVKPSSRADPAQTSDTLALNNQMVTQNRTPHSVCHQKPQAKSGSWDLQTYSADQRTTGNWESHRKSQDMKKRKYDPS
# GSIS activator = GLuc luminescence reporter in INS-1E cells, primary screen for activators of glucose-dependent secretion of insulin | INS-1E GLuc reporter insulin secretion, 2-3 h | AID 743287, 2014 | activation, % at 16.6 µM | actives 0.61% (n = 370,000);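 active = lowest replicate activation of at least 40%, so every replicate reaches that level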;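 note: 0% = median of neutral control wells and 100% = median of IBMX positive control wells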
# An asterisk follows results filed as active; ? = inconclusive; . = no result shown; ! = not confirmed by another sample. Hits are enriched below; roughly 2.6% of the tested compounds scored in any of these assays.
SMILES,E-sel inducer,AF4-AF9 inh,rRNA inh HTS,RAD54 inh,RAD52 inh,GSIS activator
COc1cccc(C(=O)Oc2c(Br)cc(Br)cc2/C=N/NC(=O)c2cc(C)[nH]n2)c1,.,1,-20*,.,-25,-6
COc1ccc(S(=O)(=O)N(C)C[C@H]2Oc3ccc(NC(=O)Nc4c(C)noc4C)cc3CC(=O)N([C@H](C)CO)C[C@H]2C)cc1,-5,-2,-2,3,0,-5
CCN(CC)CCCN(C(=O)c1cccs1)c1nc(-c2ccc(OC)cc2)cs1,.,.,.,19,.,.
Cc1ccc(-c2csc(NC(=O)CCNC(=O)c3ccco3)n2)cc1,3,-1,-36*,.,-24,-23
CC(=O)Nc1ccc(S(=O)(=O)N(Cc2cccnc2)Cc2cc3ccc(C)cc3[nH]c2=O)cc1,.,-1,-19,-4,-64,-6
CCOC(=O)C1=C2c3cc(OC)c(OC)cc3CC(C)(C)N2C(=O)C1=O,-2,4,-3,8,-18,45*
Fc1ccc(-c2ccc(C3[C@@H]4CN(Cc5ccccc5)C[C@H]3N4)cc2)cc1 (some centres undefined),0,20,-58,.,78*!,75*!
COc1ccccc1-c1ccc2c(c1)C(C)(Cc1cc(Cl)ccc1C(F)(F)F)C(=O)N2 (centres undefined),-3,0,12,-3,0,6
CCS(=O)(=O)c1ncc(Cl)c(C(=O)Nc2ccc(S(=O)(=O)N(C)c3ccccc3)cc2)n1,0,1,-36*,5,-80,25
COc1ccc(C2CCCN2C(=O)c2cccs2)cc1 (centres undefined),.,.,.,-5,.,.
COc1ccc(CCNS(=O)(=O)c2cn(C)cn2)cc1OC,.,-2,8,3,-6,44*
Cc1cc(/C=N/N2CCN(C)CC2)c(C)n1-c1ccc(Cl)cc1,.,48*,3,10,18,4
Cc1ccc2c(c1)Sc1c(ccc3ccccc13)N2,.,3,-27*,0,-14,-5
O=C(C[C@H]1CC[C@@H]2[C@H](COC[C@@H](O)CN2S(=O)(=O)c2ccccc2)O1)Nc1ccccc1,0,-1,-3,8,-2,-7
COc1cc2cnc(-c3cccnc3)cc2cc1OC,0,0,-7,21,6,62*
C[C@H](CO)N1C[C@H](C)[C@H](CN(C)CC2CC2)Oc2c(NC(=O)C3CC3)cccc2C1=O,64*,-6,3,4,13,13
Cc1ccc(-n2c(-c3ccccc3)c[n+]3c2CCc2ccccc2-3)c(C)c1,-1,1,-53*,.,-6,-50
Cc1cc(Sc2nnc(/N=C/N(C)C)s2)c2ccccc2n1,0,.,-20*,-2,9,-14
CCN1CCN(c2ccc(S(=O)(=O)N3CCCCC3)cc2NC(=O)c2cc3ccccc3o2)CC1,1,11,-10,1,-9,46*
C[C@H](CO)N1C[C@H](C)[C@H](CN(C)C(=O)C2CC2)Oc2ncc(C#CCc3ccccc3)cc2C1=O,0,-18,3,8,-1,17
O=C(NC1CCC1)[C@@H]1[C@@H](CO)[C@@H]2Cn3c(ccc(-c4ccccc4F)c3=O)[C@@H]2N1Cc1ccncc1,1,1,-3,11,85*,-1
C[C@@H]1CN([C@H](C)CO)S(=O)(=O)c2ccc(C#C[C@@H](C)O)cc2O[C@H]1CN(C)C(=O)Nc1ccccc1,0,-1,0,-18,0,0
Cc1ccc(S(=O)(=O)Oc2cccc(/C=N/Nc3ccc(C(=O)O)cc3)c2)cc1,.,0,-28*,-2,-10,10
O=C(C[C@H]1CC[C@@H](NC(=O)CN2CCOCC2)[C@@H](CO)O1)NC1CCCCC1,0,-2,1,-9,-5,8
COc1ccccc1N1CCN(C2=Nc3cccc4cccc2c34)CC1,.,30*,-51,39,-14,-13
SMILES,E-sel inducer,AF4-AF9 inh,rRNA inh HTS,RAD54 inh,RAD52 inh,GSIS activator
OC[C@H]1Nc2ccc(-c3cccc(F)c3)cc2[C@H]2[C@@H]1CCN2Cc1ccncc1,-1,2,6,-6,-156,2
COc1ccc(C=NNc2nc3ccccc3s2)cc1,2,-1,-7,-2,-10,14
CCC(C)NC(=S)Nc1ccc2nc(N3CCOCC3)cc(C)c2c1 (centres undefined),0,2,-31,2,2,-16
Cc1c(C(=O)N(Cc2ccc(N(C)C)cc2)C2CCS(=O)(=O)C2)oc2ccccc12 (centres undefined),6,61*,-10,.,-11,4
O=S1OC(c2ccccc2)c2cc(Cl)ccc21 (centres undefined),0,-1,-15*,2,-8,-35
C[C@H]1CN([C@@H](C)CO)C(=O)CCCn2cc(nn2)CO[C@H]1CN(C)S(=O)(=O)c1ccc(C#N)cc1,1,2,1,3,1,-2
COc1ccccc1CC(Cc1nc2ccccc2[nH]1)c1nc2ccccc2[nH]1 (centres undefined),176*,0,-51,.,-18,-6
CC1(C)C2([N+](=O)[O-])CN3CC1([N+](=O)[O-])CN(C2)C3c1ccccc1 (centres undefined),.,.,.,.,.,56*
COc1ccc(CSc2nc(C)cc(C)c2C#N)cc1,4,25*,1,4,-10,10
CCOCCCn1c(SCc2ccccc2)nnc1-c1ccncc1,14,2,5,5,-6,78*
Cc1ccc(S(=O)(=O)Nc2ccc3c(c2)C(=O)N([C@H](C)CO)C[C@H](C)[C@@H](CN(C)C(=O)Cc2ccccc2)OCCCC[C@H](C)O3)cc1,.,-3,0,-7,16,-17
O=C(C[C@H]1CC[C@H]2[C@@H](COC[C@@H](O)CN2Cc2cccc(Cl)c2)O1)NCC1CCCCC1,0,.,-9,-4,.,4
Cc1ccc(-c2cn(-c3ccc(SC(F)F)cc3)c3[n+]2CCC3)cc1,.,.,.,.,.,-31
COc1cccc(CN2C[C@@H]3N[C@H](C2)C3c2ccc(-c3ccccc3C)cc2)c1 (some centres undefined),0,.,-54,.,.,-9
COc1cc([N+](=O)[O-])ccc1NC(=O)CCCOc1ccccc1,.,.,.,0,.,.
COc1ccc(NC(=O)Nc2ccc3c(c2)C(=O)N([C@H](C)CO)C[C@@H](C)[C@H](CN(C)CC2CC2)OCCCC[C@H](C)O3)cc1,3,20,3,.,15,-14
O=C(O)c1ccc(-c2cccc(Cl)c2)o1,.,.,-5,-6,-8,12
